How the values were obtained:
proteinase K = proteinase K (Parengyodontium album, UniProt P06873); experiment: Protease activity assay, proteinase K; assay type: biochemical, Engyodontium album
human chymotrypsin = human chymotrypsin (Homo sapiens, UniProt P17538); experiment: Protease activity assay, chymotrypsin; assay type: biochemical; conditions: isoleucine in 1 versus valine in 2 and 3
bovine trypsin = experiment: Protease activity assay, trypsin; assay type: biochemical; conditions: incubated with up to 20 μM
Procedure, shortened: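 Bovine trypsin in DPBS pH 7.4 with 0.01% Tween-20 and 2 mM DTT was preincubated for 30 min at 22°C with an equal volume of 3-fold serial dilutions of the test compound (DMSO stock; final 20 μM to 339 pM). The mix was added to z-Leu-Arg-Arg-AMC (final 100 μM; enzyme 10 nM). AMC fluorescence (360/460 nm) was read every 3 min at 22°C, and the rate (RFU/s) was taken over 30 min.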

[1] = test system: H-460 lung cancer cell line; experiment: H-460 lung cancer cell cytotoxicity assay; assay type: cell-based; conditions: read-out: Cytotoxic activity IC50

Chain of proteinase K (P06873 106-384): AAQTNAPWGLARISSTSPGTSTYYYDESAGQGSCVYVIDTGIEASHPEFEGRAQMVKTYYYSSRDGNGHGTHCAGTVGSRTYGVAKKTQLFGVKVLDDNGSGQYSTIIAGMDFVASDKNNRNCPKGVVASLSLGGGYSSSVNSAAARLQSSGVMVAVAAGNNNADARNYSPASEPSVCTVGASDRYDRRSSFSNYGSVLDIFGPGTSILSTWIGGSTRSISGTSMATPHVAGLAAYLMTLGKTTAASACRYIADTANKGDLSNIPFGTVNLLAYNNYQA
Chain of human chymotrypsin (P17538 19-263): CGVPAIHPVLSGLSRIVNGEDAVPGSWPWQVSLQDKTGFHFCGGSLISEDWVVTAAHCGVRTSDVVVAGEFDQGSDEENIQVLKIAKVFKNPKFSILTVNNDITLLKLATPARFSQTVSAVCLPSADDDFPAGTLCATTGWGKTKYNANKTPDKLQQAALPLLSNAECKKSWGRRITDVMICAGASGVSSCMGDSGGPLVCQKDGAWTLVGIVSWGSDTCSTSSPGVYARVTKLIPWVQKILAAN

C/C=C1\NC(=O)[C@@H](NC(=O)[C@H](CCC(N)=O)NC(=O)CCCCC)[C@@H](C)OC(=O)[C@H](C(C)C)NC(=O)[C@H](Cc2ccc(O)cc2)N(C)C(=O)[C@H](Cc2ccccc2)N2C(=O)[C@H](CC[C@H]2O)NC1=O [Lyngbyastatin 7, lyngbyastatin 7] was tested, and the IC50 (proteinase K) was 1570 nM.

For C/C=C1\NC(=O)[C@@H](NC(=O)[C@@H](NC(=O)[C@H](C)NC(=O)C/C(C)=C/Cl)[C@@H](C)CC)[C@@H](C)OC(=O)[C@H](C(C)C)NC(=O)[C@H](Cc2ccc(O)cc2)N(C)C(=O)[C@H](Cc2ccccc2)N2C(=O)[C@H](CC[C@H]2O)NC1=O [Tutuilamide A (1), tutuilamide A], the “Fold reduction in potency for chymotrypsin” value (human chymotrypsin) was 2 fold, the “Inhibition of bovine trypsin” value (bovine trypsin) was “no inhibition” and the IC50 [1] was 530 ± 40 nM.

C/C=C1\NC(=O)[C@@H](NC(=O)[C@@H](NC(=O)[C@H](C)NC(=O)C/C(C)=C/Cl)C(C)C)[C@@H](C)OC(=O)[C@H](C(C)C)NC(=O)[C@H](Cc2ccc(O)cc2)N(C)C(=O)[C@H](Cc2ccccc2)N2C(=O)[C@H](CC[C@H]2O)NC1=O [Tutuilamide B (2), tutuilamide B] was tested, and the “Inhibition of bovine trypsin” value (bovine trypsin) was “no inhibition” and the IC50 [1] was 1270 ± 210 nM.

C/C=C1\NC(=O)[C@@H](NC(=O)[C@@H](NC(=O)C/C(=C/Cl)CC)C(C)C)[C@@H](C)OC(=O)[C@H](C(C)C)NC(=O)[C@H](Cc2ccc(O)cc2)N(C)C(=O)[C@H](Cc2ccccc2)N2C(=O)[C@H](CC[C@H]2O)NC1=O [Tutuilamide C (3), tutuilamide C] was tested, and the “Inhibition of bovine trypsin” value (bovine trypsin) was “no inhibition” and the IC50 [1] was 4780 ± 450 nM.
